Publication PMC5066155 (ACS Medicinal Chemistry Letters, 2016)
Like-named read-outs stand apart in the source and are kept apart here.

Columns and labels:
[1] = test system: cynomolgus monkey plasma sPLA2; experiment: In vitro sPLA2 inhibition in cynomolgus monkey plasma; type: biochemical; details: read-out: ICu,50
[2] = test system: sPLA2 activity in HepG2 cells; experiment: sPLA2 activity inhibition in HepG2 cells; type: cell-based; details: Homo sapiens, HepG2, read-out: sPLA2 activity inhibition IC50
[3] = Toxicological profile in animals; type: in vivo; details: rats, dogs, and cynomolgus monkeys
[4] = Pharmacokinetics in mouse; details: in vivo, iv, 10 μmol/kg
Pharmacokinetics in dog = details: in vivo, iv, 1 μmol/kg
Pharmacokinetics in rat = details: in vivo, iv, 2 μmol/kg
[5] = test system: human plasma sPLA2 activity; experiment: Human plasma sPLA2 inhibition assay; type: biochemical
Procedure, shortened: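 Inhibition of endogenous sPLA2 activity in human plasma, run by a previously established protocol. The plasma IC50 is converted to an unbound value: IC50 × Fu/100, where Fu = 100 − human plasma protein binding (%). Values are means of at least two experiments, with experimental error within 20% of the value.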

sPLA2-IIa [6] = molecular target: T1, sPLA2-IIa (Homo sapiens, UniProt P14555); experiment: Ligand efficiency / ligand lipophilicity efficiency from sPLA2-IIa IC50; details: pIC50 (sPLA2-IIa) – logD
T1 sequence (P14555 21-144): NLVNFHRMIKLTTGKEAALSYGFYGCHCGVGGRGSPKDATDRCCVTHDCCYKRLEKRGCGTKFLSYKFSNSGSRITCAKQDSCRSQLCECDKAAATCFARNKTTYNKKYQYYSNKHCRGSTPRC

sPLA2-IIa [7] = molecular target: T1, sPLA2-IIa; experiment: sPLA2 inhibition assay using phosphatidylcholine as substrate; type: biochemical; details: for increase in affinity/potency compared to 1: sPLA2-IIa, relative to compound 1
IKs = IKs (Homo sapiens, UniProt P51787); experiment: IonWorks patch clamp, CHO cells expressing IKs; type: cell-based
human OATP1B1 = molecular target: T2, human OATP1B1 (Homo sapiens, UniProt Q9Y6L6); experiment: Inhibition of pivastatin uptake to HEK293 cells transfected with human OATP1B1; type: cell-based
T2 sequence (Q9Y6L6 1-691): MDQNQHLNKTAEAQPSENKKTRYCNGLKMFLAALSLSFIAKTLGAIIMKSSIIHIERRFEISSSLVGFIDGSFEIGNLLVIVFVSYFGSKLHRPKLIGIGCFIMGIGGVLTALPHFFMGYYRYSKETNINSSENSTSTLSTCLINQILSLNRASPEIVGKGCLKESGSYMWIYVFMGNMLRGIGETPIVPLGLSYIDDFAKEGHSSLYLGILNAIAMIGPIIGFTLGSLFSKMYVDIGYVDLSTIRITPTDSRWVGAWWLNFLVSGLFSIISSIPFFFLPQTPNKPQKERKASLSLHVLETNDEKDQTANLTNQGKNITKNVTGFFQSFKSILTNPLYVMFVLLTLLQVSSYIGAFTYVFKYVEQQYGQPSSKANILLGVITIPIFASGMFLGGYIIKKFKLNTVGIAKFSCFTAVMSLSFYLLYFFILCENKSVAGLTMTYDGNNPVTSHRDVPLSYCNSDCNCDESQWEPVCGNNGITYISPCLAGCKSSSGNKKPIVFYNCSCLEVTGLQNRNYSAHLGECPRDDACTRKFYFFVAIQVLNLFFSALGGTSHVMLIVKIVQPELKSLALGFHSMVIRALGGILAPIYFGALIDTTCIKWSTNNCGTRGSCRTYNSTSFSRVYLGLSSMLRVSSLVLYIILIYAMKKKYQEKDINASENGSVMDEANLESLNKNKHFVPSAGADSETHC
Procedure, shortened: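 HEK293 cells transfected with human OATP1B1 are used to measure the test compound's inhibition of pivastatin uptake into the cells. The IC50 is reported as an estimated value. Results are means of at least two experiments, with experimental error within 20% of the value.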

[8] = Intrinsic clearance in human hepatocytes; type: in vitro ADME; details: pH 7.4
sPLA2-X = molecular target: T3, sPLA2-X (Homo sapiens, UniProt O15496); experiment: sPLA2 inhibition assay using phosphatidylcholine as substrate; type: biochemical
T3 sequence (O15496 43-165): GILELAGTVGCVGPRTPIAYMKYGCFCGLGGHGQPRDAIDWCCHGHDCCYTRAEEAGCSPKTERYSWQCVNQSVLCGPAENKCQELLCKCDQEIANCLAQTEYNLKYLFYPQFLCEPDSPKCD

sPLA2-V = molecular target: T4, sPLA2-V (Homo sapiens, UniProt P39877); experiment: as above; type: biochemical
T4 sequence (P39877 21-138): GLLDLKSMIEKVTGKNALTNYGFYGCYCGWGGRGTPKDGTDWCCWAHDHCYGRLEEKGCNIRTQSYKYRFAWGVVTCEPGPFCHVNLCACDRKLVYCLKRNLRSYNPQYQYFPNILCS

[9] = read-out: plasma ICu,50, plasma sPLA2 IC50 × Fu/100
[10] = read-out: plasma ICu,50, plasma sPLA2 IC50 × Fu/100, NA = not active at maximum tested concentration (25 μM)

IKs, sequence (P51787 whole entry): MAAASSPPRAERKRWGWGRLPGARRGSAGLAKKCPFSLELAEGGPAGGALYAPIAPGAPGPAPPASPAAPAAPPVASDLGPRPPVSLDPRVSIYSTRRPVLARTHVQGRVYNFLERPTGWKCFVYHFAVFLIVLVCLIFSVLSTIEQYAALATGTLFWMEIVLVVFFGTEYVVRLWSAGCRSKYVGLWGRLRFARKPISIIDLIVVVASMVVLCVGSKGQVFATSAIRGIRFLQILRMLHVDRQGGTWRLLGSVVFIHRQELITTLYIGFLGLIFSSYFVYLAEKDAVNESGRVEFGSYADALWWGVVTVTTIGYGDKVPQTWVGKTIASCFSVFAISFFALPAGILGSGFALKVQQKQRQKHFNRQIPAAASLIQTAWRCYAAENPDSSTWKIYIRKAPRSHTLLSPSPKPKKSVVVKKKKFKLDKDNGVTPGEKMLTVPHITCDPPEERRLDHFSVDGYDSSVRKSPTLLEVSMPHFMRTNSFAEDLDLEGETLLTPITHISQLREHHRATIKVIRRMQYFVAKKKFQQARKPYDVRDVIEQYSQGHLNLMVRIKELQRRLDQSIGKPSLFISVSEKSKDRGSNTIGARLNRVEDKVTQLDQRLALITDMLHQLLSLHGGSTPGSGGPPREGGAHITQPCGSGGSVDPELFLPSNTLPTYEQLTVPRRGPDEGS

In the case of C[C@H](Cc1cccc(-c2cc(Cc3ccccc3)ccc2C(N)=O)c1)C(=O)O [(R)-7], the IC50 [1] is reported as 1 nM, the IC50 [2] is reported as < 14 nM and the toxicological profile [3] is reported as “favorable toxicological profile”. For the same compound, the clearance [4] was 9.2 mL/min/kg, the clearance (Pharmacokinetics in dog) was 0.2 mL/min/kg and the clearance (Pharmacokinetics in rat) was 1 mL/min/kg. The IC50 [5, 9] was 0.1 nM.
NC(=O)c1ccc(Cc2ccccc2)cc1 [Compound 1, 4-benzylbenzamide] gave an LLE (sPLA2-IIa [6]) of 2.2 and an IC50 [5, 10] of 900 nM.
For NC(=O)c1ccc(Cc2ccccc2)cc1-c1cccc(CC(=O)O)c1 [Compound 3], the “increase in affinity/potency compared to 1” value (sPLA2-IIa [7]) was “more than 300 fold”.
With NC(=O)c1ccc(Cc2ccccc2)cc1-c1cccc(CCC(=O)O)c1 [Compound 4] the IC50 (IKs) was > 33.3 µM, the “increase in affinity/potency compared to 1” value (sPLA2-IIa [7]) was 2000 fold and the clearance (Pharmacokinetics in rat; Sprague-Dawley) was 1 mL/min/kg. The IC50 [5, 9] was 7 nM.
With CC(Cc1cccc(-c2cc(Cc3ccccc3)ccc2C(N)=O)c1)C(=O)O (stereo not shown) [Compound 7] the IC50 (human OATP1B1) was > 25 µM.
CCC(Cc1cccc(-c2cc(Cc3ccccc3)ccc2C(N)=O)c1)C(=O)O (stereo not shown) [Compound 8] showed an IC50 [5, 9] of 0.8 nM.
NC(=O)c1ccc(Cc2ccccc2)cc1-c1cccc(CC2(C(=O)O)CC2)c1 [Compound 9] showed a hepatocyte CLint at 1 µM [8] of 21 µL/min/1e6 cells, an IC50 (sPLA2-X) of 580 nM and an IC50 (sPLA2-IIa [7]) of 18 nM. For the same compound, the IC50 (sPLA2-V) was 250 nM and the IC50 [5, 9] was 0.9 nM.
CCc1c(C(=O)C(N)=O)c2c(OCC(=O)O)cccc2n1Cc1ccccc1 [varespladib, reference compound] gave an IC50 [5, 10] of 8 nM.
